{"source": "paper PMC4783179", "about": "(The Journal of comparative neurology, 2015)", "key": {"5-HT1A receptors [1]": {"biological_target": "T1, 5-HT1A receptors (Rattus norvegicus, UniProt P19327)", "T1 sequence (P19327 1-422)": "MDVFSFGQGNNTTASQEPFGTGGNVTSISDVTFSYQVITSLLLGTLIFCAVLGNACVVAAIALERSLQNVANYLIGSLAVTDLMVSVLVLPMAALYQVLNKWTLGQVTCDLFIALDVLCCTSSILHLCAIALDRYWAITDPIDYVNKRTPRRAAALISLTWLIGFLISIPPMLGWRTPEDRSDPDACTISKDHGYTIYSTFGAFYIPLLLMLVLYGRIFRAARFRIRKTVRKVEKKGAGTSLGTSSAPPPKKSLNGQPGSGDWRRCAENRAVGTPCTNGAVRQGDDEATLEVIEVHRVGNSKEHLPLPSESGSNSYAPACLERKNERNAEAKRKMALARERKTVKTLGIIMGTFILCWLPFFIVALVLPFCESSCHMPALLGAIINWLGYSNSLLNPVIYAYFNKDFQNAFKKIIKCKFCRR", "experiment": "In vitro autoradiography of 18F-Mefway, rat brain slices", "format": "binding", "method_in_brief": "(§1)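 Horizontal 10 µm slices covering hippocampus, frontal cortex, dorsal raphe and cerebellum. Sources: frozen brains of male BALB/c mice (25 g) or male Sprague-Dawley rats (250–300 g). Preincubated in 50 mM Tris-HCl pH 7.4 for 10 min at room temperature, then 37–185 kBq/mL tracer at 37 °C for 1 h. […] Washed, then phosphor screen for 24 h. Regional DLU/mm² expressed as ratios to cerebellum as reference.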"}, "5-HT1A receptors [2]": {"biological_target": "T2, 5-HT1A receptors (Mus musculus, UniProt Q64264)", "T2 sequence (Q64264 1-421)": "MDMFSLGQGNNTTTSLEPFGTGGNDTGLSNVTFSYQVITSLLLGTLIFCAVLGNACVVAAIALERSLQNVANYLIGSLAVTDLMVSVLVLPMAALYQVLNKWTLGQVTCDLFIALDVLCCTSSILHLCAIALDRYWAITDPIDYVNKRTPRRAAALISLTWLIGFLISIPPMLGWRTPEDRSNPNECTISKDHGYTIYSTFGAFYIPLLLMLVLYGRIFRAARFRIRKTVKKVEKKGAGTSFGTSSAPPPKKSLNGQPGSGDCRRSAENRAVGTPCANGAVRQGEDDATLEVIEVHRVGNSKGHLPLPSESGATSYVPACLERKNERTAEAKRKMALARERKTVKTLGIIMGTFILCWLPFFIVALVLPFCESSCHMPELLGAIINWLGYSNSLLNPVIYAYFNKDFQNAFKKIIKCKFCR", "experiment": "In vitro autoradiography of 18F-Mefway, mouse brain slices", "format": "binding", "method_in_brief": "as §1"}, "[3]": {"biological_target": "serotonin 5-HT1A receptor (Homo sapiens, UniProt P08908)", "format": "binding", "settings": "human cloned receptor, PDSP"}, "[4]": {"tested_on": "serotonin 5-HT1A receptor", "format": "binding, human", "settings": "[5-HT1A affinity/other receptor affinity]×100; 5-HT1A 0.6 or 2.2 nM for WAY-100635, 0.9 nM for Mefway"}, "[5]": {"settings": "human plasma; ref Hillmer et al., 2014; cited from earlier work"}, "D1": {"biological_target": "D1 (Homo sapiens, UniProt P21728)", "sequence (P21728 whole entry)": "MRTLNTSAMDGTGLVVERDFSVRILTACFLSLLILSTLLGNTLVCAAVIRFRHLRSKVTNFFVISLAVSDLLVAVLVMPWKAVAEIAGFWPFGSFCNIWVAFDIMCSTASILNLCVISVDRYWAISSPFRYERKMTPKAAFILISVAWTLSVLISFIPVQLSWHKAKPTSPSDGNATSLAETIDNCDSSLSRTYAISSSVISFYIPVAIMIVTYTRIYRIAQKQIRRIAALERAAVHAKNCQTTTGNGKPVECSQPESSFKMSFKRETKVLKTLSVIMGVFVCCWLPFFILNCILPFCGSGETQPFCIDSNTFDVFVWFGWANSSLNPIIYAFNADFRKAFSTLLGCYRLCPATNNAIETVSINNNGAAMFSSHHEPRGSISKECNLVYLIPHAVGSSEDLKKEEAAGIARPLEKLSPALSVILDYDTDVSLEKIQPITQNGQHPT", "experiment": "NIMH PDSP binding affinity, human cloned receptor", "settings": "D1-like receptors"}, "[6]": {"settings": "rhesus monkey; ref Wooten et al., 2013; cited from earlier work"}, "5-HT1A receptors [7]": {"biological_target": "T2, 5-HT1A receptors", "settings": "cited from earlier work; for Brain Uptake: initial, 1–2 min post-injection"}, "[8]": {"tested_on": "all other human-cloned receptor subtypes tested", "experiment": "NIMH PDSP screening of the remaining panel", "format": "binding"}, "5-HT1A receptors [9]": {"biological_target": "T3, 5-HT1A receptors (Homo sapiens, UniProt P08908)", "T3 sequence (P08908 1-422)": "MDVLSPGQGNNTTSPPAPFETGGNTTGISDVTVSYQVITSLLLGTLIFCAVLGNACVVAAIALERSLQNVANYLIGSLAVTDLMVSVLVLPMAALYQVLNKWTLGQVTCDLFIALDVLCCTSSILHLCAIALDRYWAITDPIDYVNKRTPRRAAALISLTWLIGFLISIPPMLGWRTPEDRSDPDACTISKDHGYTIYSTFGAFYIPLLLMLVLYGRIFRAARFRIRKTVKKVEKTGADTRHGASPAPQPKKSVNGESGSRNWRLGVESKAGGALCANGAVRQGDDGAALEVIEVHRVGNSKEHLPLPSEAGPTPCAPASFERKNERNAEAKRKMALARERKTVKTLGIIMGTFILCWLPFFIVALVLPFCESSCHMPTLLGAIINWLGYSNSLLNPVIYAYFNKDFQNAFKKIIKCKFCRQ", "experiment": "In vitro autoradiography of 18F-Mefway, human postmortem hippocampus sections", "format": "binding", "method_in_brief": "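Dog tissue: unfixed beagle brain (4.5–15.4 yr), stored at −80 °C, cut as 10 µm hemi-coronal slices with hippocampus and cortex. Human tissue: postmortem hippocampus (PMI 3.8–5.8 h), cut at 7 µm. Slices preincubated in 50 mM Tris-HCl pH 7.4 for 10 min at room temperature, then incubated with 37–185 kBq/mL tracer at 37 °C for 1 h. […] Two 1-min ice-cold buffer washes, then 24 h phosphor-screen exposure. Binding read as DLU/mm².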"}, "D5": {"biological_target": "D5 (Homo sapiens, UniProt P21918)", "sequence (P21918 whole entry)": "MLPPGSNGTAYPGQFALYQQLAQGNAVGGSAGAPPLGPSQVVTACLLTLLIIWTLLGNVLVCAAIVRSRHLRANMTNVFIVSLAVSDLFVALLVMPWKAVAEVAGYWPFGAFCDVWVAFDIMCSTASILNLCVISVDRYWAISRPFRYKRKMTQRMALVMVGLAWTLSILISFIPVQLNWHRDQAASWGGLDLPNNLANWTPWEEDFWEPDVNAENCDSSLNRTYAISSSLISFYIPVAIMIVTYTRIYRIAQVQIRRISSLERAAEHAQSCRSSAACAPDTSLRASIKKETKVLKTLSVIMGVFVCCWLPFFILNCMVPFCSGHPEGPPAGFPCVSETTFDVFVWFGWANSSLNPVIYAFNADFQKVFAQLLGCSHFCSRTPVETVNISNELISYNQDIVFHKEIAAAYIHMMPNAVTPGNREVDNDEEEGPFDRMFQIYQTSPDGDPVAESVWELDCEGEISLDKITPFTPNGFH", "experiment": "NIMH PDSP binding affinity, human cloned receptor", "settings": "D1-like receptors"}, "dopamine D4": {"biological_target": "dopamine D4 (Homo sapiens, UniProt P21917)", "sequence (P21917 whole entry)": "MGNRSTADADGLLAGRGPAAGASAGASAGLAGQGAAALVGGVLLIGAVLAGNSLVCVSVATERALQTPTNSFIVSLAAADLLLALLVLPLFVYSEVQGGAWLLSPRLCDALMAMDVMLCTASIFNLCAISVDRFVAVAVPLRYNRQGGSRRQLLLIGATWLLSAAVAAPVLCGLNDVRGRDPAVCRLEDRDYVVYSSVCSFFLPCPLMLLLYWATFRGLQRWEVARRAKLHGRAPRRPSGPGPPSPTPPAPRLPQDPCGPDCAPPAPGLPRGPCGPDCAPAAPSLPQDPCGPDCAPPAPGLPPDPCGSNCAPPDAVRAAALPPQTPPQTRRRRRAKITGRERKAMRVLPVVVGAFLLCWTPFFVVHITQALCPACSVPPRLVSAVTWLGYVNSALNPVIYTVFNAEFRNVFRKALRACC", "experiment": "NIMH PDSP binding affinity, human cloned receptor"}, "[10]": {"biological_target": "multidrug resistance 1 protein (MDR1; P-glycoprotein) (Homo sapiens, UniProt P08183)", "experiment": "Multidrug resistance", "format": "biochemical", "settings": "read-out: IC50 as potential substrate of MDR1 (P-glycoprotein)"}, "adrenergic α1A": {"biological_target": "adrenergic α1A (Homo sapiens, UniProt P35348)", "sequence (P35348 whole entry)": "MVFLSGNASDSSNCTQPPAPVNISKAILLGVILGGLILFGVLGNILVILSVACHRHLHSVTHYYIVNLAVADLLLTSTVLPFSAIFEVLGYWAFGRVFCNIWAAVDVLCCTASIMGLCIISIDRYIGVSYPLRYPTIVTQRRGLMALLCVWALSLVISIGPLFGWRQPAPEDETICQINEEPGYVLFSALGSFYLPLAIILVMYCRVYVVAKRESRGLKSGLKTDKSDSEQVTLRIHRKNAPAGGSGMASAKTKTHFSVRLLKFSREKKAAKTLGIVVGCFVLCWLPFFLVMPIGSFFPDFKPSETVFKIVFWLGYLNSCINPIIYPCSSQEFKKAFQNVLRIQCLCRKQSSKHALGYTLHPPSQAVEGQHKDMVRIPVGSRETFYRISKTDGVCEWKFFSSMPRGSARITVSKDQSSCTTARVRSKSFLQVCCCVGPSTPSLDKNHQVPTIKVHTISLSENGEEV", "experiment": "NIMH PDSP binding affinity, human cloned receptor"}, "α1B": {"biological_target": "α1B (Homo sapiens, UniProt P35368)", "sequence (P35368 whole entry)": "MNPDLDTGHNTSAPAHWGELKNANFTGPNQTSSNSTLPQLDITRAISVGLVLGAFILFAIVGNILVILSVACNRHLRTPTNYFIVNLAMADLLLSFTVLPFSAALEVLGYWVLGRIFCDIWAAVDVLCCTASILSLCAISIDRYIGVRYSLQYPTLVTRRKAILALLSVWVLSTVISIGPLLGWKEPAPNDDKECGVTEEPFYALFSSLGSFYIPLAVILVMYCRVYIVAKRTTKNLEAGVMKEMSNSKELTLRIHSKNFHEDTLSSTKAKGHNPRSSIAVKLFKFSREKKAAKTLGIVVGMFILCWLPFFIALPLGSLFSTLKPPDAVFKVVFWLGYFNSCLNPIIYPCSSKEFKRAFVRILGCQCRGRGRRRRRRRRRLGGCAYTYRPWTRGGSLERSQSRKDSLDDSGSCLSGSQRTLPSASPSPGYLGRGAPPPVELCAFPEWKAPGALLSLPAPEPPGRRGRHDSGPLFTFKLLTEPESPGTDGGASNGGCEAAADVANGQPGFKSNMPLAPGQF", "experiment": "NIMH PDSP binding affinity, human cloned receptor"}, "[11]": {"settings": "[5-HT1A affinity/other receptor affinity]×100, 5-HT1A 0.6 or 2.2 nM for WAY-100635, 0.9 nM for Mefway"}}, "note": "pIC50, pKi: −log10 of the molar value. Read-outs that look alike come from different tables or passages of the source. Marks after values point to notes of the source that are not given here.", "data": [{"smiles": "COc1ccccc1N1CCN(CCN(C(=O)C2CCC(CF)CC2)c2ccccn2)CC1", "note": "(stereo not drawn) [Mefway]", "values": [{"measurement": "Binding displaced in hippocampus and cortex", "setting": "5-HT1A receptors [1]; in the presence of 10 μM of WAY-100635, rat (all the species)", "result": "> 95", "unit": "%"}, {"measurement": "Ratio in cortical regions, autoradiography", "setting": "5-HT1A receptors [1]; rats", "result": "> 10"}, {"measurement": "Ratio of hippocampus to cerebellum, autoradiography", "setting": "5-HT1A receptors [1]; rats, brain slices incubated for one hr", "result": 30}, {"measurement": "Ratio of raphe to cerebellum, autoradiography", "setting": "5-HT1A receptors [1]; rats, horizontal sections", "result": 23}, {"measurement": "Binding displaced in hippocampus and cortex", "setting": "5-HT1A receptors [2]; in the presence of 10 μM of WAY-100635, mouse (all the species)", "result": "> 95", "unit": "%"}, {"measurement": "Ratio in cortical regions, autoradiography", "setting": "5-HT1A receptors [2]; mice", "result": "> 10"}, {"measurement": "Ratio of hippocampus to cerebellum, autoradiography", "setting": "5-HT1A receptors [2]; mice, brain slices incubated for one hr", "result": 25}, {"measurement": "Ratio of raphe to cerebellum, autoradiography", "setting": "5-HT1A receptors [2]; mice, horizontal sections", "result": 22}, {"measurement": "Binding affinity, Ki, 5-HT1A", "setting": "[3]", "result": "subnanomolar affinity"}, {"measurement": "pKi", "setting": "[3]; read-out: Binding affinity, Ki, 5-HT1A", "result": 9.05}, {"measurement": "% human 5HT1A Selectivity, 5-HT1A", "setting": "[4]", "result": 100, "unit": "%"}, {"measurement": "Free Fraction in plasma", "setting": "[5]", "result": 5, "unit": "% ^j"}, {"measurement": "Affinity, D1 subtype", "setting": "D1", "result": "very poor affinities"}, {"measurement": "Free Fraction in plasma", "setting": "[6]", "result": 15, "unit": "% ^j"}, {"measurement": "HP/CB PET ratio", "setting": "5-HT1A receptors [7]; 90 mins post-injection, may be underestimated, ref Saigal et al., 2013", "result": "3 ^g"}, {"measurement": "Brain Uptake", "setting": "5-HT1A receptors [7]; ref Saigal et al., 2013, listed as 18F-Mefway", "result": 5, "unit": "%ID/cc"}, {"measurement": "Brain Uptake", "setting": "5-HT1A receptors [7]; ref Saigal et al., 2013", "result": "5 ^g %ID/cc"}, {"measurement": "Affinity, other adrenergic receptor subtypes", "setting": "[8]; adrenergic subtypes other than α1A and α1D", "result": "poor affinities"}, {"measurement": "Affinity, all other receptor subtypes tested in section 2.3", "setting": "[8]; at 10 μM concentration, significant = > 50% inhibition", "result": "did not exhibit significant affinity"}, {"measurement": "Affinity, other serotonin receptor subtypes", "setting": "[8]; serotonin subtypes other than 5-HT1A, 5-HT7, 5-HT2B", "result": "did not show significant affinities"}, {"measurement": "Ratio of hippocampus versus white matter, autoradiography", "setting": "5-HT1A receptors [9]; human hippocampus sections", "result": 13}, {"measurement": "Binding displaced in hippocampus and cortex", "setting": "5-HT1A receptors [9]; in the presence of 10 μM of WAY-100635, human (all the species)", "result": "> 95", "unit": "%"}, {"measurement": "Affinity, D5 subtype", "setting": "D5", "result": "very poor affinities"}, {"measurement": "% human 5HT1A Selectivity, D4", "setting": "dopamine D4; [11]", "result": 0.71, "unit": "%"}, {"measurement": "pKi", "setting": "dopamine D4; read-out: Binding affinity, Ki, D4, human cloned receptor, PDSP", "result": 6.90}, {"measurement": "pIC50", "setting": "[10]", "result": "< 4.52"}, {"measurement": "% human 5HT1A Selectivity, α1A", "setting": "adrenergic α1A; [11]", "result": 1.29, "unit": "%"}, {"measurement": "pKi", "setting": "adrenergic α1A; read-out: Binding affinity, Ki, α1A, human cloned receptor, PDSP", "result": 7.15}, {"measurement": "% human 5HT1A Selectivity, α1B", "setting": "α1B; [11]", "result": 0.18, "unit": "%"}, {"measurement": "pKi", "setting": "α1B; read-out: Binding affinity, Ki, α1B, human cloned receptor, PDSP", "result": 6.30}]}]}
